Measured values reported in ChEMBL document CHEMBL5653631, “A Potent and Selective ULK1 Inhibitor Suppresses Autophagy and Sensitizes Cancer Cells to Nutrient Stress” (iScience, 2018).

Key:
[1] = target: Serine/threonine-protein kinase 38-like (Homo sapiens) (UniProt Q9Y2H1); test: Inhibition of human recombinant NDR2 at 40 nM in presence of ATP by radiometric assay relative to control
[2] = target: Mitogen-activated protein kinase 8 (Homo sapiens) (UniProt P45983); test: Inhibition of human recombinant JNK1 at 40 nM related to control ULK1
Chain of Mitogen-activated protein kinase 8 (Homo sapiens) (P45983 whole entry): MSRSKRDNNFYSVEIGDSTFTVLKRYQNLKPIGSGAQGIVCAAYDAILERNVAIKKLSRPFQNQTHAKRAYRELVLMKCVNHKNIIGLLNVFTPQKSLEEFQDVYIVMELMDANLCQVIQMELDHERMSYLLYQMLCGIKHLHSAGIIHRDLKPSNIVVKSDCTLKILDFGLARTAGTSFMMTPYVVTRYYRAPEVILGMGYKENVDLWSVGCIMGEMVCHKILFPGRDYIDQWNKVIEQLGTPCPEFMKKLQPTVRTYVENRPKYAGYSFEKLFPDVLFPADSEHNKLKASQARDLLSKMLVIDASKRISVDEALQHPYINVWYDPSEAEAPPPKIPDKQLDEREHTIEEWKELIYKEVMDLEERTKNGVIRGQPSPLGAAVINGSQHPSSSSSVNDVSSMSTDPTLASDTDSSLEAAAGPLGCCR

[3] = target: Aurora kinase B (Homo sapiens) (UniProt Q96GD4); test: Inhibition of human recombinant AurB at 15 nM in presence of ATP by radiometric assay relative to control
Chain of Aurora kinase B (Homo sapiens) (Q96GD4 whole entry): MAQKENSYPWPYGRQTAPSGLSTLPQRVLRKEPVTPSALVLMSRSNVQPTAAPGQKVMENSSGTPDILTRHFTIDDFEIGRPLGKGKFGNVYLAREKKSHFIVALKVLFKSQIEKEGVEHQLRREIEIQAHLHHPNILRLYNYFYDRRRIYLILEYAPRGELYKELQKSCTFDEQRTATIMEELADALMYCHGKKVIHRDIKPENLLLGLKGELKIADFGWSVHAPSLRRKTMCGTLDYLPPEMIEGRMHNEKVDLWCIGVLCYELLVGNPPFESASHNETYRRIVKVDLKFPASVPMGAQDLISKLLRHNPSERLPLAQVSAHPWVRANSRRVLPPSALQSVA
How it was run: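 Part of a radiometric in vitro activity panel of 327 recombinant human kinases. Each kinase was tested in duplicate at one inhibitor concentration. Activity remaining was expressed as a percentage of the vehicle control, and percent inhibition was taken as 100 minus that value.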

[4] = target: T1, Bone morphogenetic protein receptor type-2 (Homo sapiens) (UniProt Q13873); test: Inhibition of human recombinant BMPR2 at 500 nM related to control ULK1
T1 sequence (whole entry): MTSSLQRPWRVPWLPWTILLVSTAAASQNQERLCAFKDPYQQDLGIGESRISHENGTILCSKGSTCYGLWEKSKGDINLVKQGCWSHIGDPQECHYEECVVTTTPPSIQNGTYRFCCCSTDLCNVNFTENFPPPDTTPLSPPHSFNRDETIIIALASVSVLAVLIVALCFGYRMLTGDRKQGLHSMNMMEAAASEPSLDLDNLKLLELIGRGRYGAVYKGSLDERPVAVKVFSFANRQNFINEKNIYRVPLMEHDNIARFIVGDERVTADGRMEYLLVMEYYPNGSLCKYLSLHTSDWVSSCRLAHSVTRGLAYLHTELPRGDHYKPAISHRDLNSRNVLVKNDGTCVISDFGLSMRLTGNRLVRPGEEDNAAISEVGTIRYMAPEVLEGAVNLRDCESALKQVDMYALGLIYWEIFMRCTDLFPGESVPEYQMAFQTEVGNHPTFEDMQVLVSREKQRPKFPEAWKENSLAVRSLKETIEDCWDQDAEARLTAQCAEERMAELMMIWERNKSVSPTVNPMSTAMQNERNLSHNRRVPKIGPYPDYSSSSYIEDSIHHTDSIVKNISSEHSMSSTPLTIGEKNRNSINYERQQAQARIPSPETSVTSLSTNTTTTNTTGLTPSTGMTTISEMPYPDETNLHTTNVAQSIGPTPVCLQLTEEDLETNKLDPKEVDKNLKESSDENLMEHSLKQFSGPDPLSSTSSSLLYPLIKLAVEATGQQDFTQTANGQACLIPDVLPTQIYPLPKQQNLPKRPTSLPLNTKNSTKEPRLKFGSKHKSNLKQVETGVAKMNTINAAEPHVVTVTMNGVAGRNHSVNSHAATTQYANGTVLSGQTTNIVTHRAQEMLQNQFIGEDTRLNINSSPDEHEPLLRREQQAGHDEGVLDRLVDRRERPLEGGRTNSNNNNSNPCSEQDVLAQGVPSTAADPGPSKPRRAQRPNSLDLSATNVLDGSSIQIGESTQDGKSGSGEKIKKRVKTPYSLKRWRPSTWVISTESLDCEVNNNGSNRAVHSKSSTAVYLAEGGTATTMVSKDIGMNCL

[5] = target: T2, Serine/threonine-protein kinase ULK3 (Homo sapiens) (UniProt Q6PHR2); test: Inhibition of human recombinant ULK3 at 500 nM related to control ULK1
T2 sequence (whole entry): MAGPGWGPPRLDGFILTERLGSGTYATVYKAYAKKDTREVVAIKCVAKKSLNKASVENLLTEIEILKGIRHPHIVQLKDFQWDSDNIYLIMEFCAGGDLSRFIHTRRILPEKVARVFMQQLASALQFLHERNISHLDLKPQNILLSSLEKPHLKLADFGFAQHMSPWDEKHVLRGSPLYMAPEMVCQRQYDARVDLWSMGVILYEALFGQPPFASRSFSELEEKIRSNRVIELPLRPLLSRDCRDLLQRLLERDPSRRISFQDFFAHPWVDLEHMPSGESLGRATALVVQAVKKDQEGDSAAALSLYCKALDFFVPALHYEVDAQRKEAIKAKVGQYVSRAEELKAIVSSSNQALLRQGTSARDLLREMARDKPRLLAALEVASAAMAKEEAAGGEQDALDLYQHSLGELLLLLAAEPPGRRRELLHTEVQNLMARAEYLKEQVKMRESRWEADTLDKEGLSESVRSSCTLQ

[6] = target: 3-phosphoinositide-dependent protein kinase 1 (Homo sapiens) (UniProt O15530); test: Inhibition of human recombinant PDK1 at 500 nM related to control ULK1
Chain of 3-phosphoinositide-dependent protein kinase 1 (Homo sapiens) (O15530 whole entry, looked up): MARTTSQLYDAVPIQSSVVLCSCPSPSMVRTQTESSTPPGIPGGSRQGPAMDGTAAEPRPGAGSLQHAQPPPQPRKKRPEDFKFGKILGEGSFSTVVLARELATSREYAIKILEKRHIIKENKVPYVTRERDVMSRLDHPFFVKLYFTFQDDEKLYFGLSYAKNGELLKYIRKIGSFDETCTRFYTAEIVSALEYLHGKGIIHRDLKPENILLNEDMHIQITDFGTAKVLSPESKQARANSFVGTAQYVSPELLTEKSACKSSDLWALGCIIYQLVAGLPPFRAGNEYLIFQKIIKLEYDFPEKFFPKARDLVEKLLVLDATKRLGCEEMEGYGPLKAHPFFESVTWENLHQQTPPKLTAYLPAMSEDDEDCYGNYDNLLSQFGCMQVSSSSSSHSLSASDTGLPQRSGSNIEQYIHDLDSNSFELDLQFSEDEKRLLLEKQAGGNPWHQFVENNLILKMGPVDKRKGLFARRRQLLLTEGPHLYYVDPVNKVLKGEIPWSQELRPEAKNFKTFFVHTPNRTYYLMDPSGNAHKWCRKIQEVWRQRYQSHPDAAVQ

Chain of Serine/threonine-protein kinase 38-like (Homo sapiens) (Q9Y2H1 2-464 limits assumed): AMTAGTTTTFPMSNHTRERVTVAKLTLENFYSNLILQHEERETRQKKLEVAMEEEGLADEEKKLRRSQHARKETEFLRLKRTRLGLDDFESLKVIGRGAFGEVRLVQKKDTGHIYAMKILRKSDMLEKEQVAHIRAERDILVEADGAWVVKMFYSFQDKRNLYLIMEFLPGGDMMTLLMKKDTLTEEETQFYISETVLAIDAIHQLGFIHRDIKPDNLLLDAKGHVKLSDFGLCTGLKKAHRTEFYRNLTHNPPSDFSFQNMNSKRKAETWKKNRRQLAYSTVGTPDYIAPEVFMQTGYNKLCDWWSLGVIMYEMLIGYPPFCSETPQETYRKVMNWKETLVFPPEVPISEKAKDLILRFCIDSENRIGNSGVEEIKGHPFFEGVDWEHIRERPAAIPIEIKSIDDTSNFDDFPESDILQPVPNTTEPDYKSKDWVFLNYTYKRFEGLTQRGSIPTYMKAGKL

Q: Which inhibition [1] does the source give for `O=C(N[C@@H](C1CC1)C(F)(F)F)c1cc(-c2cnn3cc(-c4ccc(F)cc4)cnc23)cs1` here?
A: 0%

Q: And the fold change (FC) [2]?
A: 0

Q: For `CC(C)[C@H](NC(=O)c1cc(-c2cnn3cc(-c4ccc(OCCN5CCCCC5)cc4)cnc23)cs1)C(F)(F)F`, which inhibition [3] is on record?
A: 18%

Q: With `CNC(=O)c1ccccc1Oc1nc(Nc2cc(OC)c(OC)c(OC)c2)ncc1Br` as the molecule, how does the fold change (FC) [4] read?
A: 0

Q: And the fold change (FC) [5]?
A: 1.14

Q: What about the fold change (FC) [6] of the same molecule?
A: 0.05
